The source of these data is article PMC10515597 (ACS Omega, 2023).

Series [1] concerns Leishmania amazonensis amastigotes. As to conditions: read-out: IC50-ama; L. amazonensis amastigotes ref 28; cited from earlier work.
Series [2] is described as follows: Cytotoxic activity, MTT colorimetric method. As to conditions: Swiss, mouse, murine peritoneal macrophages. In kind it is cell-based, Swiss mice.
For series [3], the system named is L. amazonensis intracellular amastigotes. Kind of series: Antiamastigote activity in infected macrophages. It is filed as cell-based, Leishmania amazonensis. The note with it: 24 h; for IC50: Leishmania amazonensis, Macrophage, read-out: IC50 amastigote. Summed up:
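Swiss mouse peritoneal macrophages (3 × 10⁵ cells mL⁻¹, complete RPMI-1640) adhered on coverslips for 4 h at 37 °C, 5% CO₂. They were infected 18 h with stationary-phase L. amazonensis promastigotes (MPRO/BR/1972/M1841-LV-79) at 10:1 and washed. Test compound (0.02–10 μM) was added for 24 h. Giemsa-stained cells were counted for infection index (% infected cells × parasites per infected cell). IC50 by nonlinear regression. Duplicates, three independent experiments.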

The subject of series [4] is L. amazonensis promastigotes. Kind of series: Antipromastigote assay, viable promastigotes counted with trypan blue. In kind it is cell-based. The note with it: Leishmania amazonensis, 72 h, read-out: IC50 promastigote. Summed up:
(§1)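 Promastigotes were grown at 28 °C to mid-log phase: L. amazonensis (MPRO/BR/1972/M1841-LV-79) in LIT medium, L. mexicana (MNYC/BZ/62/M379) in Schneider's medium with 10% heat-inactivated FBS. Exponential-phase cells were plated at 1 × 10⁷ mL⁻¹ with test compound 1.28–100 μM. After 72 h, viable promastigotes were counted by trypan blue in a Neubauer chamber. Duplicates, three independent experiments.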

Series [5] deals with L. mexicana intracellular amastigotes. Kind of series: Antiamastigote activity in infected macrophages. In kind it is cell-based. As to conditions: Leishmania mexicana, Macrophage, 48 h, read-out: IC50 amastigote. Summed up:
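Swiss mouse peritoneal macrophages (3 × 10⁵ cells mL⁻¹, complete RPMI-1640) adhered on coverslips for 4 h at 37 °C, 5% CO₂. They were infected 8 h with stationary-phase L. mexicana promastigotes (MNYC/BZ/62/M379) at 10:1 and washed. Test compound (0.02–10 μM) was added for 48 h. Giemsa-stained cells were counted for infection index (% infected cells × parasites per infected cell). IC50 by nonlinear regression. Duplicates, three independent experiments.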

The test system of series [6] is L. mexicana promastigotes. Kind of series: Antipromastigote assay, viable promastigotes counted with trypan blue. It is filed as cell-based. The note with it: Leishmania mexicana, read-out: IC50 promastigote. In a few lines:
as §1

Where a SMILES comes first, the peptide text is derived from it. Bridges are numbered along the chain shown (N, C = ends). Roman numbers before positions name the chains, in order. The star is where a group is joined. X2 = O=C(N=C(NCc1ccc(C(=O)*)cc1)Nc1ccc(Br)cc1)c1ccccc1

For `O=C(NC(=Nc1ccc(Br)cc1)NCc1ccccc1)c1ccccc1` [LQOF-G2, N-benzoyl-N′-benzyl-N″(4-bromophenyl)guanidine], the IC50 was 5.6 µM in series [1], 5.6 ± 2.5 µM in series [3] and 19.6 ± 0.2 µM in series [4]. In series [2], this molecule had a CC50 of 737.9 ± 1.4 µM.

On to `CC(C)C[C@H](NC(=O)[C@H](Cc1c[nH]cn1)NC(=O)[C@H](Cc1ccc(O)cc1)NC(=O)[C@H](CCCNC(=N)N)NC(=O)[C@H](Cc1ccc(O)cc1)NC(=O)[C@H](CCCCN)NC(=O)[C@@H](N)CCCCN)C(=O)N[C@@H](CCCCN)C(=O)N1CCC[C@H]1C(=O)N[C@@H](Cc1ccccc1)C(=O)NCCCC[C@H](NC(=O)[C@H](Cc1ccccc1)NC(=O)[C@@H]1CCCN1C(=O)[C@H](CCCCN)NC(=O)[C@H](CC(C)C)NC(=O)[C@H](Cc1c[nH]cn1)NC(=O)[C@H](Cc1ccc(O)cc1)NC(=O)[C@H](CCCNC(=N)N)NC(=O)[C@H](Cc1ccc(O)cc1)NC(=O)[C@H](CCCCN)NC(=O)[C@H](CCCCN)NC(=O)c1ccc(CNC(=NC(=O)c2ccccc2)Nc2ccc(Br)cc2)cc1)C(N)=O` [(GVL1)-p-Bt] (I: X2-KKYRYHLKPFK-NH2 / II: H-KKYRYHLKPF; amide I:11-II:C), for which the “infection rate, fold lower than untreated cells and Amph B” value in series [3] (L. amazonensis, at the tested concentrations (10 and 5 μM)) is on record as 3–4 fold.

Consider `C[C@@H]1[C@H](O)[C@@H](C)/C=C/C=C/C=C/C=C/C=C/C=C/C=C/[C@H](O[C@@H]2O[C@H](C)[C@@H](O)[C@H](N)[C@@H]2O)C[C@@H]2O[C@](O)(C[C@@H](O)C[C@@H](O)[C@H](O)CC[C@@H](O)C[C@@H](O)CC(=O)O[C@H]1C)C[C@H](O)[C@H]2C(=O)O` [Amph B, amphotericin B], for which the IC50 in series [1] is 4.9 µM; in series [3], 0.63 ± 0.02 µM; in series [5], 0.73 ± 0.2 µM; in series [4], 0.7 ± 0.2 µM; in series [6], 0.45 ± 1.2 µM.

`O=C(O)c1ccc(CN/C(=N/C(=O)c2ccccc2)Nc2ccc(Br)cc2)cc1` [GVL1, (Z)-4-((2-benzoyl-3-(4-bromophenyl)guanidino)methyl) benzoic acid]: the IC50 worked out at 8.9 ± 1.41 µM in series [3], 7.5 ± 3.53 µM in series [5], 34.4 ± 0.1 µM in series [4] and 51.8 ± 0.1 µM in series [6].

The term IC50 denotes the concentration needed to halve the response being measured. The CC50 is the concentration giving 50% cytotoxicity. A high value points to lower toxicity to the cells.
